Non-standard residues stand in square brackets, D forms with d. Residues, ends and D or L forms follow the SMILES beside them. Ac5c = NC1(C(=O)O)CCCC1; GABA = NCCCC(=O)O
Assays:
Assay type in all cases: functional
Mus musculus [1] = species: Mus musculus; assay: Compound was tested for the immunomodulatory activity in vitro expressed as stimulation index by lymphocyte transformation test at 0.01 ug/mL
Outline: (§1)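 Normal Swiss mouse splenocytes, RBCs lysed with 0.83% NH4Cl in 10 mM Tris pH 7.2, held at 5x10⁶ cells/ml in RPMI with 10% FCS. Cells cultured 72 h at 37°C in CO₂ with PHA-P mitogen and peptide (10, 1, 0.1, 0.01 µg/ml), then [³H]thymidine pulse and 18 h further incubation. Read as DPM ratio to untreated wells; triplicate runs, ±SD.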

Mus musculus [2] = species: Mus musculus; assay: Compound was tested for the immunomodulatory activity in vitro expressed as stimulation index by lymphocyte transformation test at 1 ug/mL; outline: as §1
Mus musculus [3] = species: Mus musculus; assay: Compound was tested for the immunomodulatory activity in vitro expressed as stimulation index by lymphocyte transformation test at 10 ug/mL; outline: as §1
Mus musculus [4] = species: Mus musculus; assay: Compound was tested for the immunomodulatory activity in vitro expressed as stimulation index by mixed lymphocyte reaction at 10 ug/mL
Mus musculus [5] = species: Mus musculus; assay: Compound was tested for the immunomodulatory activity in vitro expressed as stimulation index by mixed lymphocyte reaction at 1 ug/mL
Mus musculus [6] = species: Mus musculus; assay: Compound was tested for the immunomodulatory activity in vitro expressed as stimulation index by lymphocyte transformation test at 0.1 ug/mL; outline: as §1
Mus musculus [7] = species: Mus musculus; assay: Compound was tested for the immunomodulatory activity in vitro expressed as stimulation index by mixed lymphocyte reaction at 0.1 ug/mL
Mus musculus [8] = species: Mus musculus; assay: Compound was tested for the immunomodulatory activity in vitro expressed as stimulation index by mixed lymphocyte reaction 1 ug/mL
Mus musculus [9] = species: Mus musculus; assay: Compound was tested for the immunomodulatory activity in vitro expressed as stimulation index by mixed lymphocyte reaction (MLR) at 10 ug/mL

SMILES	Stimulation index (Mus musculus [1])	Stimulation index (Mus musculus [2])	Stimulation index (Mus musculus [3])	Stimulation index (Mus musculus [4])	Stimulation index (Mus musculus [5])	Stimulation index (Mus musculus [6])	Stimulation index (Mus musculus [7])	Stimulation index (Mus musculus [8])	Stimulation index (Mus musculus [9])
CC[C@H](C)[C@H](NC(=O)C1(NC(=O)[C@H](CCC(=O)O)NC(=O)[C@@H](N)C(C)C)CCCC1)C(=O)N1CCC[C@H]1C(=O)N[C@@H](Cc1ccc(O)cc1)C(=O)O (H-VE[Ac5c]IPY-OH)	0.69	1.09	1.1	0.62	0.86	0.7	0.65	–	–
CC[C@@H](C)[C@@H](NC(=O)[C@@H]1CCCN1C(=O)[C@@H](CCC(=O)O)NC(=O)[C@H](C)N)C(=O)N1CCC[C@H]1C(=O)N[C@H](Cc1ccc(O)cc1)C(=O)O	1.17	1.4	1.22	0.72	0.82	1.57	0.74	–	–
CC[C@@H](C)[C@@H](NC(=O)[C@@H]1CCCN1C(=O)[C@H](CCC(=O)O)NC(=O)[C@@H](N)C(C)C)C(=O)N1CCC[C@H]1C(=O)N[C@H](Cc1ccc(O)cc1)C(=O)O	0.82	1.22	1.18	0.77	–	1.08	0.93	0.75	–
CC[C@H](C)[C@H](NC(=O)CCCNC(=O)[C@@H](N)C(C)C)C(=O)N1CCC[C@H]1C(=O)N[C@@H](Cc1ccc(O)cc1)C(=O)O (H-V[GABA]IPY-OH)	0.55	0.69	0.88	–	0.77	0.73	0.67	–	0.74
CC[C@@H](C)[C@@H](NC(=O)[C@@H]1CCCN1C(=O)[C@H](CCC(=O)O)NC(=O)[C@H](C)N)C(=O)N1CCC[C@H]1C(=O)N[C@H](Cc1ccc(O)cc1)C(=O)O	1.32	1.3	1.32	0.75	0.89	1.27	0.84	–	–
CC[C@H](C)[C@H](NC(=O)[C@@H]1CCCN1C(=O)[C@H](CCC(=O)O)NC(=O)[C@@H](N)C(C)C)C(=O)N1CCC[C@H]1C(=O)N[C@@H](Cc1ccc(O)cc1)C(=O)O	1.27	1.5	1.45	0.9	0.9	1.43	1	–	–
CC[C@H](C)[C@H](NC(=O)CNC(=O)CNC(=O)[C@@H](N)C(C)C)C(=O)N1CCC[C@H]1C(=O)N[C@@H](Cc1ccc(O)cc1)C(=O)O (H-VGGIPY-OH)	0.93	1.15	1.22	0.88	0.95	1.03	0.66	–	–

Source: ChEMBL document CHEMBL1130743, “Immunosuppressant activity in human beta-casein fragment analogs” (1998)
